The target of test [1] is Beta-1 adrenergic receptor (Rattus norvegicus, UniProt P18090). Description: Displacement of [3H]DHA (Dihydroalprenolol) from beta-1 adrenergic receptor in rat brain. Type of test: tissue-based. In a few lines: (§1)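 Rat brain radioligand displacement binding. IC50 values (μM) were derived by nonlinear regression from four or five concentrations of compound.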
For test [2], the target named is T1, Adrenergic receptor alpha-2 (Rattus norvegicus, UniProt P22086+P19328+P22909).
T1 sequence (P22086 whole entry): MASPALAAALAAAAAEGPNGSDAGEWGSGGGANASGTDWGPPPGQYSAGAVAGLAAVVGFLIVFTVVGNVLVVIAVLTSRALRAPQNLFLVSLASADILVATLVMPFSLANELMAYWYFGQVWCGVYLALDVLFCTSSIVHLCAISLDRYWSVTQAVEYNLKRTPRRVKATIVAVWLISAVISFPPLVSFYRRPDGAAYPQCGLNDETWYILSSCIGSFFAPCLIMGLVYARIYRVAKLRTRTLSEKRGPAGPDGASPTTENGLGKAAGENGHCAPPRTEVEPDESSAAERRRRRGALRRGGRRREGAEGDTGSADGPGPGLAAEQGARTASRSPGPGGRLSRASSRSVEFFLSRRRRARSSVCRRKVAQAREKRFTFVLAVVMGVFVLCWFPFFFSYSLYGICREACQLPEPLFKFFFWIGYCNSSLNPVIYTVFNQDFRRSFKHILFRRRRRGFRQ
T1 sequence (P19328 whole entry): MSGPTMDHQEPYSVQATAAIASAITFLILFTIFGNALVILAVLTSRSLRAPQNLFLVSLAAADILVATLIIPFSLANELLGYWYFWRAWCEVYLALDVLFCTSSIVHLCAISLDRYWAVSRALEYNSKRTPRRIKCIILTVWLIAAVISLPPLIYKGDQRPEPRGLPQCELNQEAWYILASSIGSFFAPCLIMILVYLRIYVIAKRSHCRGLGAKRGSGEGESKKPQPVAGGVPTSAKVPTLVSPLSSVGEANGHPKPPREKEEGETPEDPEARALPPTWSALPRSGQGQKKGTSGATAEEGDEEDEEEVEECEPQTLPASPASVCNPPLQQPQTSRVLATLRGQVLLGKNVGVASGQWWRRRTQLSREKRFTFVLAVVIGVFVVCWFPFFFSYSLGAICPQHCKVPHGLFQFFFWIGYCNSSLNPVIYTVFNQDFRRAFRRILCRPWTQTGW
T1 sequence (P22909 whole entry): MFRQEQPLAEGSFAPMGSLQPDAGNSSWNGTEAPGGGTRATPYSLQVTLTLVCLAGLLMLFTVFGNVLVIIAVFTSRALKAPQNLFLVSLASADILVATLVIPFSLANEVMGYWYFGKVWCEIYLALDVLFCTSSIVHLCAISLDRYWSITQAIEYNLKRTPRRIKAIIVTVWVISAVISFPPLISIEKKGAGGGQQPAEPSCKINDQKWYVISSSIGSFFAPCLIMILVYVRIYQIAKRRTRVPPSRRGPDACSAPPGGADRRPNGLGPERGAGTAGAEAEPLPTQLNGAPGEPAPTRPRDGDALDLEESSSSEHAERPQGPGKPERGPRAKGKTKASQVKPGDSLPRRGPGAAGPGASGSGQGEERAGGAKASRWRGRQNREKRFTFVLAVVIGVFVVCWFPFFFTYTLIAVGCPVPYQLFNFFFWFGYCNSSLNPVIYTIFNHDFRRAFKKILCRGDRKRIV
Description: Displacement of [3H]clonidine from alpha-2 adrenergic receptor in rat brain. Type of test: tissue-based. The method, boiled down: as §1

Test [3] in a line: Displacement of [3H]flunitrazepam from GABA-A benzodiazepine receptor of rat brain. In a few lines:
as §1

Test [4] concerns the target Beta-2 adrenergic receptor (Rattus norvegicus, UniProt P10608). Description: Displacement of [3H]DHA (Dihydroalprenolol) from beta-2 adrenergic receptor in rat brain. It is filed as tissue-based. In a few lines: as §1
In a further test the target is D(1A) dopamine receptor (Rattus norvegicus, UniProt P18901). Description: Displacement of [3H]cis-flupenthixol from Dopamine receptor D1 in rat brain. It is filed as tissue-based.
Another test addresses D(2) dopamine receptor (Rattus norvegicus, UniProt P61169). Description: Displacement of [3H]haloperidol from Dopamine receptor D2 in rat brain. It is filed as tissue-based.
A further test has as its system Rattus norvegicus. Description: Inhibition of Sidman avoidance in rats after peroral administration. It is filed as functional. The settings on record: po. In a few lines: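 Continuous (Sidman) avoidance responding in rats with oral dosing. At least three doses per drug, four animals per dose. ED50 reported ± SEM.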
In test [5] the target is Serotonin 1 (5-HT1) receptor (Rattus norvegicus, UniProt P28564+P30940+P19327+P28565). Description: Displacement of [3H]5-HT from serotonin-1 neurotransmitter receptor in rat brain. Type of test: tissue-based. In a few lines:
as §1

Bounds are passed on as bounds.

Chain of Beta-1 adrenergic receptor (P18090 whole entry): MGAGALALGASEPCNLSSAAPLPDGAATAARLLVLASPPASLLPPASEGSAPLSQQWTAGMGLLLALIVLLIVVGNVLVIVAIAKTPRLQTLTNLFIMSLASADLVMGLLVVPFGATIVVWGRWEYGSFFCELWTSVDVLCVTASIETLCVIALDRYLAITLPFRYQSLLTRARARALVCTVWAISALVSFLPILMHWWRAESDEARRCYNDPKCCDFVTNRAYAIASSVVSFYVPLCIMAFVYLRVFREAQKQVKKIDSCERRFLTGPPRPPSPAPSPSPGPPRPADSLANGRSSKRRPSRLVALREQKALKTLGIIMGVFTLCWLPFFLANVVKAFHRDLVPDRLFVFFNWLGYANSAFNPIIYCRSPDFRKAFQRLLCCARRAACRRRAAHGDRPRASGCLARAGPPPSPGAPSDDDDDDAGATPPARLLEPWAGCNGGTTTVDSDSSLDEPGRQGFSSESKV
Chain of D(2) dopamine receptor (P61169 whole entry): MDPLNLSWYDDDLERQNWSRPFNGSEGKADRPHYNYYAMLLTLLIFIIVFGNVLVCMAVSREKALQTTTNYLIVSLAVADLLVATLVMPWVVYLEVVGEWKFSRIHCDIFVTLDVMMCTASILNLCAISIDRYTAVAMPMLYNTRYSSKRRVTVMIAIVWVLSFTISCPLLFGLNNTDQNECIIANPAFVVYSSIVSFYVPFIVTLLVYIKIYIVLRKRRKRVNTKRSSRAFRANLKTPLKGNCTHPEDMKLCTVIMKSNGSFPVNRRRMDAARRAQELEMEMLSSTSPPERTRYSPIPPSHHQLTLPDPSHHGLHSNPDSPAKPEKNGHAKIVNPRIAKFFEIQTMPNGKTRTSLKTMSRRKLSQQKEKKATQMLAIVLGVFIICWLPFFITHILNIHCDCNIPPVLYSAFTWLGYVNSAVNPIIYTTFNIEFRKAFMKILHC
Chain of Beta-2 adrenergic receptor (P10608 whole entry): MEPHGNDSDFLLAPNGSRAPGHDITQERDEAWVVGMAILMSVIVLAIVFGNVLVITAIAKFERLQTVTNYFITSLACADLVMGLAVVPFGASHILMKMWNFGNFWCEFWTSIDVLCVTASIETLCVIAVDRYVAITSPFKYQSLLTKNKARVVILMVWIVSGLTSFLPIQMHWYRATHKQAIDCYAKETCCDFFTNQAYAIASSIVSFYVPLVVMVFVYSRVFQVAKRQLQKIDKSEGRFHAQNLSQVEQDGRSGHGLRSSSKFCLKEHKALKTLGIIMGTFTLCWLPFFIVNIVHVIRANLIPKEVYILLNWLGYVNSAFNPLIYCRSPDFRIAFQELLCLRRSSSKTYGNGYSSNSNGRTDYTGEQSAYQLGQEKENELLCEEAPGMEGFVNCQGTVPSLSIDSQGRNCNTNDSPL
Chain of D(1A) dopamine receptor (P18901 whole entry): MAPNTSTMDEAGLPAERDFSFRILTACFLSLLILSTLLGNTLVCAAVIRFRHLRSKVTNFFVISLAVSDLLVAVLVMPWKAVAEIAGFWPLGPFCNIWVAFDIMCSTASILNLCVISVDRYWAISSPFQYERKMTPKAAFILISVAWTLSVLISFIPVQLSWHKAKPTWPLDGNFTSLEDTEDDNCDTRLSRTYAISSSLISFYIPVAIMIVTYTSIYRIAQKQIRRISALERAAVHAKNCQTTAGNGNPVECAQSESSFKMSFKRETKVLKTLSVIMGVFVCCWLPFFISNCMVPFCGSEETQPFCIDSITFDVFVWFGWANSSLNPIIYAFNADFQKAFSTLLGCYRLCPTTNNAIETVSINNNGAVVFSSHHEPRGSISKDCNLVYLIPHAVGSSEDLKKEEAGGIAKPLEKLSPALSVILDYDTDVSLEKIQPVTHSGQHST

Take `CCC1CN2C(C)=Nc3c(C)nn(C)c3C2=N1` (stereo not drawn): the 50% inhibitory concentration (IC50) was more than 10 µM in test [1]; more than 10 µM in test [2]; more than 1 µM in test [3]; more than 10 µM in test [4]; more than 10 µM at D(1A) dopamine receptor; more than 10 µM on D(2) dopamine receptor. Moreover, the 50% inhibitory concentration (IC50) in test [5] was more than 10 µM. The ED50 with Rattus norvegicus came out at 19.2 mg/kg.

For the origin of these results see ChEMBL document CHEMBL1124042, “Synthesis and potential antipsychotic activity of 1H-imidazo[1,2-c]pyrazolo[3,4-e]pyrimidines” (J Med Chem, 1988).
